Results reported in ChEMBL document CHEMBL3045304, “Sesquiterpene lactones with potential use as natural herbicide models. 2. guaianolides” (2000).
Calls of active or inactive are those of the source. The rule behind the calls is not given here.

What was measured:
Lepidium sativum [1] = test: Inhibition of root length of Lepidium sativum at 0.1 mM or 1 mM after 4 days relative to untreated control
Allium cepa [2] = test: Stimulation of hypocotyl length of Allium cepa cv. Valenciana (onion) at 0.1 mM or 1 mM after 7 days relative to untreated control
Triticum aestivum [3] = test: Inhibition of hypocotyl length of Triticum aestivum cv. Cortex (wheat) at 0.1 mM or 1 mM after 5 days relative to untreated control; type: functional
Procedure, shortened: (§1)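 Wheat: 10 seeds per dish on filter paper with 5 mL test solution, 5 days in the dark at 25 °C, 10 replicates per concentration. Stock test solutions were 10^-3 or 10^-4 M in 10 mM MES, with lower levels made by dilution, all at pH 6.0. Parallel controls were run. Output is % difference from control.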

Solanum lycopersicum [4] = test: Stimulation of root length of Solanum lycopersicum cv. Tres Cantos (tomato) at 0.1 mM or 1 mM after 5 days relative to untreated control; type: functional
Procedure, shortened: (§2)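 Lettuce and tomato seeds, 25 per dish on filter paper, received 5 mL test solution. Incubation was 5 days in the dark at 25 °C, with four replicates per concentration. Solutions were made at 10^-3 or 10^-4 M in 10 mM MES, diluted serially, and adjusted to pH 6.0. Parallel controls were run. Results are % difference from control.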

Solanum lycopersicum [5] = test: Inhibition of root length of Solanum lycopersicum cv. Tres Cantos (tomato) at 0.1 mM or 1 mM after 5 days relative to untreated control; type: functional
Procedure, shortened: as §2

Allium cepa [6] = test: Stimulation of germination of Allium cepa cv. Valenciana (onion) at 0.1 mM or 1 mM after 7 days relative to untreated control
Lepidium sativum [7] = test: Stimulation of hypocotyl length of Lepidium sativum at 0.1 mM or 1 mM after 5 days relative to untreated control; type: functional
Triticum aestivum [8] = test: Inhibition of root length of Triticum aestivum cv. Cortex (wheat) at 0.1 mM or 1 mM after 5 days relative to untreated control; type: functional
Procedure, shortened: as §1

Lactuca sativa [9] = test: Stimulation of root length of Lactuca sativa cv. Roman (lettuce) at 0.1 mM or 1 mM after 5 days relative to untreated control; type: functional
Procedure, shortened: as §2

Lepidium sativum [10] = test: Stimulation of root length of Lepidium sativum at 0.1 mM or 1 mM after 5 days relative to untreated control; type: functional
Lactuca sativa [11] = test: Stimulation of hypocotyl length of Lactuca sativa cv. Roman (lettuce) at 0.1 mM or 1 mM after 5 days relative to untreated control; type: functional
Procedure, shortened: as §2

Solanum lycopersicum [12] = test: Inhibition of hypocotyl length of Solanum lycopersicum cv. Tres Cantos (tomato) at 0.1 mM or 1 mM after 5 days relative to untreated control; type: functional
Procedure, shortened: as §2

Lactuca sativa [13] = test: Inhibition of hypocotyl length of Lactuca sativa cv. Roman (lettuce) at 0.1 mM or 1 mM after 5 days relative to untreated control; type: functional
Procedure, shortened: as §2

Solanum lycopersicum [14] = test: Inhibition of germination of Solanum lycopersicum cv. Tres Cantos (tomato) at 0.1 mM or 1 mM after 5 days relative to untreated control; type: functional
Procedure, shortened: as §2

Triticum aestivum [15] = test: Stimulation of germination of Triticum aestivum cv. Cortex (wheat) at 0.1 mM or 1 mM after 5 days relative to untreated control; type: functional
Procedure, shortened: as §1

Lactuca sativa [16] = test: Stimulation of germination of Lactuca sativa cv. Roman (lettuce) at 0.1 mM or 1 mM after 5 days relative to untreated control; type: functional
Procedure, shortened: as §2

Lepidium sativum [17] = test: Inhibition of germination of Lepidium sativum at 0.1 mM or 1 mM after 4 days relative to untreated control
Triticum aestivum [18] = test: Inhibition of germination of Triticum aestivum cv. Cortex (wheat) at 0.1 mM or 1 mM after 5 days relative to untreated control; type: functional
Procedure, shortened: as §1

Lactuca sativa [19] = test: Inhibition of root length of Lactuca sativa cv. Roman (lettuce) at 0.1 mM or 1 mM after 5 days relative to untreated control; type: functional
Procedure, shortened: as §2

Allium cepa [20] = test: Inhibition of root length of Allium cepa cv. Valenciana (onion) at 0.1 mM or 1 mM after 5 days relative to untreated control; type: functional
Lepidium sativum [21] = test: Inhibition of hypocotyl length of Lepidium sativum at 0.1 mM or 1 mM after 4 days relative to untreated control
Solanum lycopersicum [22] = test: Stimulation of germination of Solanum lycopersicum cv. Tres Cantos (tomato) at 0.1 mM or 1 mM after 5 days relative to untreated control; type: functional
Procedure, shortened: as §2

Solanum lycopersicum [23] = test: Stimulation of hypocotyl length of Solanum lycopersicum cv. Tres Cantos (tomato) at 0.1 mM or 1 mM after 5 days relative to untreated control; type: functional
Procedure, shortened: as §2

Triticum aestivum [24] = test: Stimulation of root length of Triticum aestivum cv. Cortex (wheat) at 0.1 mM or 1 mM after 5 days relative to untreated control; type: functional
Procedure, shortened: as §1

Lactuca sativa [25] = test: Inhibition of germination of Lactuca sativa cv. Roman (lettuce) at 0.1 mM or 1 mM after 5 days relative to untreated control; type: functional
Procedure, shortened: as §2

Allium cepa [26] = test: Inhibition of hypocotyl length of Allium cepa cv. Valenciana (onion) at 0.1 mM or 1 mM after 7 days relative to untreated control
Allium cepa [27] = test: Stimulation of root length of Allium cepa cv. Valenciana (onion) at 0.1 mM or 1 mM after 7 days relative to untreated control
Triticum aestivum [28] = test: Stimulation of hypocotyl length of Triticum aestivum cv. Cortex (wheat) at 0.1 mM or 1 mM after 5 days relative to untreated control; type: functional
Procedure, shortened: as §1

Allium cepa [29] = test: Inhibition of germination of Allium cepa cv. Valenciana (onion) at 0.1 mM or 1 mM after 5 days relative to untreated control; type: functional
Allium cepa [30] = test: Stimulation of germination of Allium cepa cv. Valenciana (onion) at 0.1 mM or 1 mM after 5 days relative to untreated control; type: functional
Lepidium sativum [31] = test: Inhibition of germination of Lepidium sativum at 0.1 mM or 1 mM after 5 days relative to untreated control; type: functional
Lepidium sativum [32] = test: Inhibition of germination of Lepidium sativum at 0.1 mM or 1 mM after 4 days relative to untreated control; parameters: scale not given: the % may be the effect or the level left

| Structure (SMILES) | Activity (Allium cepa [2]) | Activity (Solanum lycopersicum [4]) | inhibition (Solanum lycopersicum [5]) | Activity (Lepidium sativum [7]) | Activity (Lactuca sativa [9]) | Activity (Lepidium sativum [10]) | Activity (Lactuca sativa [11]) | Activity (Triticum aestivum [15]) | Activity (Lactuca sativa [16]) | inhibition (Allium cepa [20]) | Activity (Solanum lycopersicum [22]) | Activity (Solanum lycopersicum [23]) | Activity (Triticum aestivum [24]) | inhibition (Allium cepa [26]) | Activity (Allium cepa [27]) | Activity (Triticum aestivum [28]) | inhibition (Allium cepa [29]) | inhibition (INH) (Lepidium sativum [1]) [%] | inhibition (Solanum lycopersicum [12]) | inhibition (Solanum lycopersicum [14]) | also measured |
| --- | --- | --- | --- | --- | --- | --- | --- | --- | --- | --- | --- | --- | --- | --- | --- | --- | --- | --- | --- | --- | --- |
| CC1=CC(=O)C2=C(C)C[C@H](O)[C@H]3[C@H](OC(=O)[C@@H]3C)[C@@H]12 [8ALPHA-HYDROXYACHILLIN] | inactive | inactive | inactive | inactive | inactive | inactive | inactive | inactive | inactive | inactive | <20% | <20% | inactive | inactive | inactive | inactive | inactive | – | – | – | inhibition (Lepidium sativum [1]): inactive; inhibition (Triticum aestivum [3]): inactive; Activity (Allium cepa [6]): inactive; inhibition (Triticum aestivum [8]): inactive; inhibition (INH) (Solanum lycopersicum [12]): <20%; inhibition (Lactuca sativa [13]): inactive; inhibition (INH) (Solanum lycopersicum [14]): <20%; Activity (Lepidium sativum [17]): inactive; inhibition (Lepidium sativum [17]): inactive; inhibition (Triticum aestivum [18]): inactive; inhibition (Lactuca sativa [19]): inactive; inhibition (Lepidium sativum [21]): inactive; inhibition (Lactuca sativa [25]): inactive |
| C=C1CC[C@H]2[C@H](CO)C(=O)O[C@@H]2[C@@]2(O)C(=C)[C@H](O)C[C@@H]12 | inactive | inactive | inactive | 20% | 20% | >40% | >40% | <20% | 20% | inactive | inactive | inactive | inactive | inactive | inactive | inactive | inactive | >40 | inactive | inactive | inhibition (Triticum aestivum [3]): inactive; Activity (Allium cepa [30]): inactive; inhibition (Triticum aestivum [8]): inactive; inhibition (INH) (Lactuca sativa [13]): >40%; Activity (Lepidium sativum [17]): inactive; inhibition (Lepidium sativum [17]): inactive; inhibition (INH) (Triticum aestivum [18]): <20%; inhibition (INH) (Lactuca sativa [19]): 20%; inhibition (INH) (Lepidium sativum [21]): 20%; inhibition (INH) (Lactuca sativa [25]): 20% |
| C=C1[C@@H]2[C@H]3OC(=O)[C@@H](CO)[C@@H]3CCC(=C)[C@@H]2C[C@H]1O | inactive | inactive | inactive | <20% | 20% | 20% | >40% | inactive | <20% | inactive | inactive | inactive | inactive | inactive | inactive | inactive | inactive | 20 | inactive | inactive | inhibition (Triticum aestivum [3]): inactive; Activity (Allium cepa [6]): inactive; inhibition (Triticum aestivum [8]): inactive; inhibition (INH) (Lactuca sativa [13]): >40%; Activity (Lepidium sativum [17]): inactive; inhibition (Lepidium sativum [17]): inactive; inhibition (Triticum aestivum [18]): inactive; inhibition (INH) (Lactuca sativa [19]): 20%; inhibition (INH) (Lepidium sativum [21]): <20%; inhibition (INH) (Lactuca sativa [25]): <20% |
| C=C1C(=O)O[C@H]2[C@H]1CCC(=C)[C@]13C[C@@H](O)C(=C)[C@]21OC(C)(C)O3 | inactive | inactive | inactive | >40% | 20% | >40% | inactive | inactive | <20% | inactive | inactive | inactive | <20% | inactive | inactive | <20% | inactive | >40 | inactive | inactive | inhibition (INH) (Triticum aestivum [3]): <20%; Activity (Allium cepa [30]): inactive; inhibition (INH) (Lepidium sativum [31]): 20%; inhibition (INH) (Triticum aestivum [8]): <20%; inhibition (Lactuca sativa [13]): inactive; inhibition (Triticum aestivum [18]): inactive; inhibition (INH) (Lactuca sativa [19]): 20%; inhibition (INH) (Lepidium sativum [21]): >40%; inhibition (INH) (Lactuca sativa [25]): <20%; Activity (Lepidium sativum [32]): 20% |
| C=C1CC[C@H]2C(=C)CC[C@H]3C(=C)C(=O)O[C@@H]3[C@@H]12 [DEHYDROCOSTUSLACTONE] | – | inactive | inactive | >40% | inactive | >40% | <20% | >40% | 20% | – | inactive | inactive | >40% | – | – | 20% | – | >40 | inactive | inactive | inhibition (INH) (Triticum aestivum [3]): 20%; inhibition (INH) (Lepidium sativum [31]): 20%; inhibition (INH) (Triticum aestivum [8]): >40%; inhibition (INH) (Lactuca sativa [13]): <20%; inhibition (INH) (Triticum aestivum [18]): >40%; inhibition (Lactuca sativa [19]): inactive; inhibition (INH) (Lepidium sativum [21]): >40%; inhibition (INH) (Lactuca sativa [25]): 20%; Activity (Lepidium sativum [32]): 20% |
| C=C1CC[C@H]2[C@H](C)C(=O)O[C@@H]2[C@@]2(O)C(=C)[C@H](O)C[C@@]12O | inactive | inactive | inactive | <20% | >40% | <20% | >40% | inactive | 20% | inactive | inactive | inactive | inactive | inactive | inactive | inactive | inactive | <20 | inactive | inactive | inhibition (Triticum aestivum [3]): inactive; Activity (Allium cepa [30]): inactive; inhibition (Triticum aestivum [8]): inactive; inhibition (INH) (Lactuca sativa [13]): >40%; Activity (Lepidium sativum [17]): inactive; inhibition (Lepidium sativum [17]): inactive; inhibition (Triticum aestivum [18]): inactive; inhibition (INH) (Lactuca sativa [19]): >40%; inhibition (INH) (Lepidium sativum [21]): <20%; inhibition (INH) (Lactuca sativa [25]): 20% |
